For 97 compounds, cytotoxicity results are on record in ChEMBL document CHEMBL4513216, “Probing the Open Global Health Chemical Diversity Library for Multistage-Active Starting Points for Next-Generation Antimalarials” (ACS Infect Dis, 2020).

The series is described as follows: Toxicity liver stage against HepG2, at 10uM. The series is classed as cell-based. Particulars: human, HepG2-A16-CD81EGFP cells; read-out: INHIBITION
Set-up: test concentration 10 uM, cell line HepG2-A16-CD81EGFP. Summed up:
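Uninfected HepG2-A16-CD81EGFP cells, 3 × 10^3 per well, 1536-well, plated on prespotted compound at 10 μM final, parasite-free screening media added to match infected plates; puromycin 10 μM positive, DMSO 0.5% negative; run in parallel with 48 h PbLuc assay at 37 °C, 5% CO2; viability by CellTiter-Glo luminescence, normalized to controls.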
In the case of `COCCn1cnc2ccc(NC(=O)c3ccc(OC)cc3)cc2c1=O`, the cytotoxicity at 10 µM is -6.78%. Consider `O=C(NCC1(CO)CC1)c1ccccc1Cl`, for which the cytotoxicity at 10 µM stood at 5.47%. The value for `O=C(NCC1(CO)CC1)c1ccccc1C(F)(F)F` was 4%; that for `CC(=O)NCCn1ccc(-c2ccccn2)n1` was 7.38%. Turning to `CC(=O)N1CCC2(CC1)CN(C(C)=O)CC21CCNC1=O` (configuration not stated), the cytotoxicity at 10 µM is -2.69%.

As for `Cc1oncc1C(=O)N1CCC2(CC1)CN(S(C)(=O)=O)c1ccccc12`, the cytotoxicity at 10 µM is 1.47%. The value for `CC(=O)NCC(=O)N1CCC2(COCc3c(C)nc(N(C)C)nc32)C1` (configuration not stated) was 1.41%; that for `NC(=O)c1c(NC(=O)CCC(=O)O)sc2c1CCc1ccccc1-2` was -1.99%. Regarding `CN1CCN(C(=O)Cn2ccc3c(Cl)cccc32)CC1`, the cytotoxicity at 10 µM was determined as 2.08%. The value for `COc1cc(OCC(=O)NCCc2ccccc2)cc(OC)c1OC` was 0.285%; that for `O=C(c1ccnnc1)N1C[C@H](Oc2cccnc2)[C@H]2OCCC[C@H]21` was -14.7%. Turning to `Cc1ccn(-c2ccnc(N3CCC(N4CCCCC4)CC3)n2)n1`, the cytotoxicity at 10 µM came to 4.54%. The value for `O=C(c1cc(-c2cccnc2)[nH]n1)N1CCCC(Cc2ccccn2)C1` (configuration not stated) was 7.5%; that for `Oc1nc(C2CCN(Cc3ccccn3)CC2)cc2ccccc12` was 11.8%. Next, `Cc1nn(C)cc1NC(=O)CC1CCN(CCc2ccccc2)CC1`: -4.92%.

As for `Cc1cc(CN2CCN(Cc3ccc(C#N)cc3F)CC2)no1`, the cytotoxicity at 10 µM worked out at 1.71%. For the compound `CC(CNC(=O)c1cccc(-n2cccn2)c1)Cn1ccnc1` (configuration not stated), the cytotoxicity at 10 µM was found to be 0.335%. In the case of `O=C(Cc1cccs1)NCCNc1nccc(C(F)(F)F)n1`, the cytotoxicity at 10 µM stood at 10.9%. The value for `CN1CCC(N(Cc2ccccc2)C(=O)c2nccn3ccnc23)CC1` was 3.52%; that for `CCN(Cc1ccncc1)C1CCN(c2ccccc2)C1=O` (configuration not stated) was -1.83%. Next, `CN(C)C(=O)N1CCN(Cc2cnc(-c3ccsc3)s2)CC1`: 2.03%; `CN(Cc1cnn(C)c1)C(=O)C(c1ccccc1)N1CCSCC1` (configuration not stated): 5.21%; `Cc1cccc(OCCCNC(=O)Cn2ccc(C)cc2=O)c1`: -4.42%. For `NC(=O)[C@@H]1Cc2ccccc2N1C(=O)C1CC(c2ccccc2)=NO1` (some centres not stated), the cytotoxicity at 10 µM was 5.79%. Next, `COc1cccc(CCC(=O)Nc2cnc3c(c2)c(C)nn3C)c1OC`: 1.67%; `Cc1ccc(OCCN(C)S(=O)(=O)c2cnn(C)c2)cc1`: 0.821%. Consider `N#Cc1ccc(F)c(CN(CC(=O)N2CCCC2)CC2CCCO2)c1` (configuration not stated), for which the cytotoxicity at 10 µM was -7.06%. The value for `O=C(COC1CCCC1)NCCc1noc(-c2ccccn2)n1` was 3.41%; that for `COCc1nccc(C2CCCN(Cc3ccccc3C#N)C2)n1` (configuration not stated) was 6.05%. Next, `Cc1nn(C)c(Cl)c1C(=O)NCc1cccnc1N1CCOCC1`: -132%; `Cc1cc(CCCC(=O)NC2CCN(C)C2=O)c(C)s1` (configuration not stated): -0.67%. In the case of `OC(CN(Cc1ccccc1)Cc1cccnc1)c1ccco1` (configuration not stated), the cytotoxicity at 10 µM was -0.408%. The value for `CC(C#N)CNS(=O)(=O)c1ccc(F)c(Br)c1` (configuration not stated) was -1.69%; that for `CN(C)C(=O)c1ccc(OC2CCCC2)cc1` was -3.51%; that for `Cc1noc(C)c1CNc1ccc2nc(C3CC3)sc2c1` was 10.8%.

As for `CC1CCCN(S(=O)(=O)N2CCOC3(CCCC3)C2)C1` (configuration not stated), the cytotoxicity at 10 µM is -1.57%. The value for `c1csc(SCC2CN=C(N3CCOCC3)S2)c1` (configuration not stated) was 10.3%; that for `CCC(NCc1ccccc1)c1ccccc1OCC(=O)NC` (configuration not stated) was 16.2%. Next, `CCC(NC(=O)CCCNC(=O)OC)c1cc(F)ccc1F` (configuration not stated): -2.34%; `CS(=O)(=O)Nc1cccc(C(=O)Nc2ccc3c(c2)C(=O)NC3)c1`: 5.91%; `CN(C)C1(CNC(=O)C2CCCN2Cc2ccc(F)cc2)CCOCC1` (configuration not stated): 3.25%. `N#Cc1cc(Cl)ccc1N1CCN(C(=O)C2CCC2)CC1`: the cytotoxicity at 10 µM came to 10.1%. Next, `Cn1cc(C2CCCN2C(=O)Cn2ccc3ccc(Cl)cc32)cn1` (configuration not stated): 8.81%. The value for `CC(C)(C)OC(=O)N1CSC[C@@H]1C(=O)NCc1ccncc1` was 1.17%.

As for `NS(=O)(=O)c1cnc(NCC2(c3cccc(F)c3)CCOCC2)s1`, the cytotoxicity at 10 µM was -5.71%. The value for `CCC(C)C(=O)Nc1ccc(CCN2CCOCC2)cc1` (configuration not stated) was -0.578%; that for `COCCn1cc(C(=O)N2CCCC2c2cc(C)no2)ccc1=O` (configuration not stated) was -17.7%; that for `CN(Cc1nnc(C2CC2)n1C)C(=O)c1ccnc(OC2CCC2)c1` was -1.01%. The value for `CN(CCC#N)C(=O)CCOc1cccc(F)c1` was -2.46%; that for `CCc1nccn1C1CCCN(C(=O)c2cn3c(C)cccc3n2)C1` (configuration not stated) was -14.5%. Consider `Cc1ccc(CNC(=O)Nc2cc(C(F)(F)F)c[nH]c2=O)cn1`, for which the cytotoxicity at 10 µM was -21.8%.

For the compound `O=C1CCCCN1Cc1cccc(NC(=O)N2CCSCC2)c1`, the cytotoxicity at 10 µM is -9.99%. Next, `COc1cccc(CN2CCOC(Cn3nc(C)cc3C)C2)c1` (configuration not stated): 7.83%; `COCC(=O)N1CCc2ccc(=O)n(CC3CC3)c2CC1`: 6.7%; `O=C(c1cccnc1)N1CCC2(CC1)CN(c1ccccn1)CCO2`: -69.5%.

As to `N#Cc1cccc(N2CC3(CCN(C(=O)c4ccnnc4)C3)CC2=O)c1` (configuration not stated), the cytotoxicity at 10 µM was found to be 2.64%. For `Cn1nc(CN2CCCCC2)c2c1CN(C(=O)c1ccoc1)C2`, the cytotoxicity at 10 µM is 2.83%.

On to `CN1CC2(CCN(C(=O)COc3ccc(Cl)cc3Cl)CC2)OC1=O`, for which the cytotoxicity at 10 µM is -3.25%. The value for `O=C(O)CCc1cc2n(n1)CCCN(C(=O)c1ccc(F)cc1F)C2` was -0.168%; that for `CCc1nc(C)c([C@H]2CN(C)C[C@@H]2C(=O)NCc2ccccc2OC)[nH]1` was 0.15%.

As to `CCn1ccnc1CN1CCCC(N(C)CCc2ccccc2)C1` (configuration not stated), the cytotoxicity at 10 µM worked out at 2.88%.

For `Cc1ccc(C(=O)N2CCC(n3cc(CN)nn3)CC2)cc1F`, the cytotoxicity at 10 µM was -3.54%. The value for `O=C(c1cc(COc2ccc3c(c2)OCO3)[nH]n1)N1CCSCC1` was -7.05%; that for `O=C1O[C@@H]2CN(Cc3cccnc3)C[C@@H]2N1CCCN1CCOCC1` was -2.27%. The value for `CCN1CC2(CCC1=O)CCN(C(=O)c1cn3cccnc3n1)CC2` was -9.7%. With `CC(C)(C)c1ccc(OCc2nc3c(c(=O)[nH]2)CCNC3)cc1`, the cytotoxicity at 10 µM was determined as 5.11%. As to `CN1CCN([C@@H]2CCN(Cc3ccc4cc(F)ccc4n3)C[C@H]2O)CC1`, the cytotoxicity at 10 µM was -4.1%.

Turning to `CCn1nc(C)c(CCNC(=O)C2CCCN(C(=O)COC)C2)c1C` (configuration not stated), the cytotoxicity at 10 µM is -0.367%.

As for `COc1ccc(CCN)cc1-c1ccc(O)cc1`, the cytotoxicity at 10 µM was -3.05%. The value for `CC1=C(CCN2CCCC(O)C2)C(C)(C)CCC1` (configuration not stated) was 3.43%. On to `CN(C)C(=O)c1ccc2c(c1)N(C)C(CC(=O)NC(CO)CO)CO2` (configuration not stated), for which the cytotoxicity at 10 µM was -4.36%. Next, `CCC(C(=O)NC1CCCC1)n1ccc2ncccc2c1=O` (configuration not stated): 4.2%; `CCS(=O)(=O)c1ncc(CN(C)Cc2ccccc2Cl)n1CCOC`: 3.58%. Next, `CCCc1ccc2oc(C(=O)N3CCN(CCOC)CC3)c(C)c2c1`: -8.36%; `Cc1ccc(Oc2ncccc2CNC2Cc3ccccc3C2)cn1`: -2.19%; `CCn1nc(C)c(CCNC(=O)c2coc(CN3CCOCC3)c2)c1C`: -0.386%. For the compound `CCn1c(CN(C)C)nnc1C1CCN(c2ccnc(C)c2)CC1`, the cytotoxicity at 10 µM was determined as 14.9%.

`Cc1cc(N2CCCN(C(=O)Cc3csc(C)n3)CC2)ccn1`: the cytotoxicity at 10 µM was -12%. The value for `NC(=O)C1CCN(c2nc3nccc(-c4ccccc4)c3c(=O)[nH]2)CC1` was -9%; that for `COc1ccccc1CN(C)C(=O)NCc1c(C)cc(C)[nH]c1=O` was -4.98%; that for `CN(C)C(=O)c1cccc(CN2CCN(CC(O)C(C)(C)C)CC2)c1` (configuration not stated) was 1.74%. `CCN(CC)c1ccc(C(=O)N2CCCC(n3cncn3)C2)cn1` (configuration not stated): the cytotoxicity at 10 µM was -4.78%.

Regarding `Cn1cc(Cl)cc1C(=O)N1CCN(Cc2cccs2)CC1`, the cytotoxicity at 10 µM is -8.1%. Next, `O=C(Cc1ccc2c(c1)CCO2)N1CCN(c2ccccn2)CC1`: -13.6%; `CCc1ccsc1C(=O)N1CCN(CC(C)(C)O)CC1`: -13.1%; `Cn1ccnc1CN1CCCN(C(=O)COC2CCCCC2)CC1`: -23.9%.

For `CCOc1cc(/C=C/c2ncc(C(=O)O)s2)cc(Br)c1O`, the cytotoxicity at 10 µM was -4.49%. Next, `CCOC(=O)C1CCN(Cc2csc(C(C)(C)C)n2)CC1`: -4.46%; `O=C(CN(C1=NCCCC1)c1ccccc1)c1ccccc1`: -0.239%; `CC[C@@H]1N(Cc2cccnc2)CCC[C@]12CCC(=O)N2C`: -0.213%.

For the compound `O=C(Nc1cccnc1)[C@H]1C[C@@H]2CCN(c3nncs3)C[C@H]2O1`, the cytotoxicity at 10 µM was -13.3%. The value for `CN1CCOCC12CCN(Cc1ccoc1)CC2` was 2.93%.

In the case of `NC(=O)N1CCC2(CCN(Cc3cccc(F)c3)CC2)CC1`, the cytotoxicity at 10 µM was -10.1%.

For `CC1=N[C@@]2(CC[C@@H]3CN(Cc4ccccc4)C[C@@H]32)C(=O)N1CC1CC1`, the cytotoxicity at 10 µM is -0.302%. Next, `Cn1cccc1C(=O)NCc1cnc2n1CCN(CC1CC1)C2`: 11.8%. Next, `c1cnc(N2Cc3nccn3CC(COc3cccnc3)C2)nc1` (configuration not stated): 10.7%; `COCc1cncc2c1CCN(Cc1ccccn1)C2`: -10.2%.
